Source: PubChem
UPR XBP1 act: activators of adaptive arm of unfolded protein response (XBP1) | hit rate 0.33% among 330,000 | activation, % at 20 µM | AID 463104 | CHO-XBP1 luciferase reporter, IRE1-XBP1 UPR activation, luminescence; percent of tunicamycin response, DMSO as zero;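 active = versus positive control, 20 µM dose yields 30% or more activation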;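 also: 100% = tunicamycin at 10 µg/mL and 0% = DMSO only wells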
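Material: IRE1-XBP1 luciferase reporter CHO line / Quantity: one thousand reporter cells per well / Buffer or medium: F12 with 10% serum / Compound: 20 µM single concentration, DMSO 1% / Times: 6 h treatment, 37 °C / Detection: Steady-Glo luciferase glow luminescence, 10 min after reagent addition / Benchmarks: tunicamycin high, DMSO low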
NOD2-RIPK2 inh: NOD2-RIPK2 protein interaction inhibition | O43353 | CHO BLA complementation NOD2-RIPK2, CCF4 ratio | inhibition, % at 4.98 µM | hit rate 0.38% among 360,000; in the data active = inhibition above about 21%;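 also: 0% = vehicle only and 100% = reference blocker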
CHOP UPR activ: activators of apoptotic arm of unfolded protein response (CHOP); AID 449763; CHO-CHOP luciferase reporter, UPR activation, luminescence; percent of tunicamycin response over DMSO baseline; activation, % at 10 µM; hit rate 0.34% among 330,000;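 active = at 10 µM dose, activation of 40% or more, normalized to positive control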;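 also: 100% = tunicamycin at 10 µg/mL and 0% = DMSO alone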
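Test system: CHO CHOP reporter cells. Input: 500 CHO-CHOP cells per well. Medium: F12 with 10% FBS. Technique: luciferase luminescence. Measure: percent activation relative to tunicamycin control. Dosing: 10 µM compound, 0.5% DMSO. Timing: 16-18 h cell attachment, then 6 h compound exposure, 37 °C.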
TLR4-MyD88 BLA: TLR4-MyD88 interaction inhibition in cells; HeLa CL3-4 TLR4/MyD88 BLA complementation, FRET ratio; O00206+Q99836; hit rate 0.18% among 200,000; inhibition, % at 8.4 µM; in the data active = inhibition above about 25%;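 also: 0% = vehicle and 100% = reference inhibitor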
CHOP inhibitor: CHOP inhibition in unfolded protein response | hit rate 3.8% among 220,000 | AID 2732 | inhibition, % at 10 µM | CHO-K1 CHOP-promoter luciferase, tunicamycin-induced, 15-18 h;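 active = compounds that reduced the stress-induced luciferase reporter signal by more than about 70% of percent inhibition, limit read from the data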;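 also: 0% = tunicamycin plus vehicle and 100% = wells without tunicamycin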
TLR9-MyD88 inh: blocks human TLR9 binding to MyD88. hit rate 0.21% among 340,000. inhibition, % at 4.98 µM. Q9NR96+Q99836. CHO BLA complementation TLR9-MyD88, CCF4 FRET ratio. AID 504734;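 active = inhibition above the mean over all tested compounds plus 3 SD, cut at about 21% in these data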;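 also: 0% = DMSO only wells and 100% = clavulanate BLA inhibitor control wells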
Target sequence (Q99836 whole entry, looked up): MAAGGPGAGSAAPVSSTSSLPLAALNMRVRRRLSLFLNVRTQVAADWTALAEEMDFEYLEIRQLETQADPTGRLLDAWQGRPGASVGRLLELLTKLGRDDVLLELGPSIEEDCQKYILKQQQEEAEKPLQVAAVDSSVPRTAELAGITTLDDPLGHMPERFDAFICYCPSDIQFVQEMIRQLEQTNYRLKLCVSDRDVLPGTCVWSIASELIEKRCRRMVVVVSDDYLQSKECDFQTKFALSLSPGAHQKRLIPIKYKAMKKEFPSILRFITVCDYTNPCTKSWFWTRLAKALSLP
Target sequence (Q9NR96 whole entry, looked up): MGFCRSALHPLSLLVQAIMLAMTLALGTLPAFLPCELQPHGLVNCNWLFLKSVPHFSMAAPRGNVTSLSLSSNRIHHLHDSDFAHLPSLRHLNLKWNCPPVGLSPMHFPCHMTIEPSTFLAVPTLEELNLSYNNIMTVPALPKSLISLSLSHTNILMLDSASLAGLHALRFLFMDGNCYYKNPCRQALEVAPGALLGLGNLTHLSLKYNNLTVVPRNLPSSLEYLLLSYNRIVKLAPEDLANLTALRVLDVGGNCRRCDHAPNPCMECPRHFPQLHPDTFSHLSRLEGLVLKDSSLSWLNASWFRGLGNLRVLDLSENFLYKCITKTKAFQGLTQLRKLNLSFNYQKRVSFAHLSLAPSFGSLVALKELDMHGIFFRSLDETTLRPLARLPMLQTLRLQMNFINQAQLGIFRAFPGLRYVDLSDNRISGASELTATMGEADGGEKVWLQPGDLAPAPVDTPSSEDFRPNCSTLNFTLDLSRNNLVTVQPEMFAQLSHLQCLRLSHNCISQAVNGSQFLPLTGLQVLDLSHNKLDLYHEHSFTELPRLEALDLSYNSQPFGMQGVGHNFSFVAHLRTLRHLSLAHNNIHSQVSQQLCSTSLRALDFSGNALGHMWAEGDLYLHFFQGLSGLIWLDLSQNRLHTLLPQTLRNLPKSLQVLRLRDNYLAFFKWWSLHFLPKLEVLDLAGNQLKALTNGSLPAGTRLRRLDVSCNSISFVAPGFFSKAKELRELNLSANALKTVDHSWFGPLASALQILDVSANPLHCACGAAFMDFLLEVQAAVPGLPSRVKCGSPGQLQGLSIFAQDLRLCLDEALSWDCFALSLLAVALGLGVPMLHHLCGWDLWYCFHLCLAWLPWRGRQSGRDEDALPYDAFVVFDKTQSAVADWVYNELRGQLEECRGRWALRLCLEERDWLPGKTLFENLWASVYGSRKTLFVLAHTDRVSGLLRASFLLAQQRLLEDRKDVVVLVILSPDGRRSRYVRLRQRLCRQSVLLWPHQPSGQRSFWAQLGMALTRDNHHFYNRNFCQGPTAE
The depositor's hits bear a star; . = no result shown. Shown is part of a subset that was picked to be rich in hits.

SMILES	UPR XBP1 act	NOD2-RIPK2 inh	CHOP UPR activ	TLR4-MyD88 BLA	CHOP inhibitor	TLR9-MyD88 inh
Cc1ccc(-c2noc(COc3ccccc3C)n2)cc1	0	-2	3	-6	90*	-6
CC(=NNC(=S)Nc1ccccc1)c1ccccn1	.	-13	.	.	.	9
C[C@H](CO)N1C[C@H](C)[C@@H](CN(C)S(=O)(=O)c2cccc(C#N)c2)OCc2cn(nn2)CCCC1=O	.	-9	.	.	.	-9
O=C(CCCc1ccccn1)c1ccc(-c2ccccc2)cc1	.	-32	.	.	.	-8
Cc1ccc2nc(-c3ccncc3)c(Nc3ccccc3)n2c1	1	-5	1	-8	2	-9
O=c1cc(N2CCCCC2)c(-c2ccccc2)nn1Cc1ccccc1Cl	-4	5	2	1	90*	-1
Cc1cc(C)cc(-n2ccnc2SCC(=O)Nc2ccc3c(c2)OCCO3)c1	-1	-3	-2	-11	84*	9
Oc1ccc(Nc2nc(N3CCCC3)c3ccccc3n2)cc1	2	-7	-2	2	.	-9
COc1cccc(NC(=O)c2ccccc2Oc2ccccc2)c1	-2	-6	1	.	.	-9
O=C(Nc1nnc(-c2ccc3c(c2)CCCC3)o1)c1ccccc1	-2	-1	-3	-7	100*	5
O=C(CCc1ccccc1)NC(c1cccs1)c1cc(Cl)c2cccnc2c1O (stereo not given)	.	4	.	0	89*	1
CCOC(=O)c1cc2c(nc1C)-c1cc(Cl)cc(Cl)c1OC2O (stereo not given)	1	10	-1	1	89*	6
Cc1cccc(N=C2NC(=O)/C(=C3/C(=O)N(C)c4ccccc43)S2)c1C	0	7	4	8	88*	-12
Cc1ccc2nc(-c3ccc(NS(=O)(=O)c4ccc(F)cc4)cc3)sc2c1	1	8	3	-14	104*	-8
C=CCN=C1CC(C)(C)CC(=O)/C1=C(\O)CCCN1C(=O)c2ccccc2C1=O	0	-3	0	1	-2	-12
CCc1ccc2[nH]c(=O)c(C(c3nnnn3CC3CCCO3)N3CCCc4ccccc43)cc2c1 (stereo not given)	2	-5	3	5	84*	-14
Cc1ccc(C(O)(C(=O)NNc2ccccn2)c2ccc(C)cc2)cc1	-4	1	0	-4	28	-1
O=C1c2ccccc2C(=O)N1CCCCN(C(=O)c1ccco1)c1ccc(Cl)cc1	5	3	-1	9	60	-14
O=c1ccn([C@@H]2O[C@H](CNS(=O)(=O)c3csc(-c4ccno4)c3)[C@@H](O)[C@H]2O)c(=O)[nH]1	.	-9	.	.	.	-1
O=C(Nc1ccc(Br)cc1)C(c1ccccc1)c1ccccc1	0	-6	0	-11	83*	-11
O=C(Nc1ccccc1)Nc1snnc1C(=O)Nc1cccc(O)c1	2	-9	-1	-4	78*	2
COc1ccc(/C=C2\SC(=S)N(CCC(=O)Nc3ccc(C(=O)O)cc3)C2=O)cc1	0	3	4	.	.	10
C(=N\N1CCN(C2c3ccccc3-c3ccccc32)CC1)/c1ccncc1	-3	0	-2	5	83*	-3
COc1ccc(CC(=O)Nc2cccc(-c3nnc(-c4ccccc4)o3)c2)cc1OC	.	4	.	0	.	-8
Cc1nn(-c2ccc3ccccc3c2)c(=O)c2ccccc12	4	-3	2	0	-21	0
COc1ccccc1C(=O)N/N=C(\C)CC(=O)Nc1ccccc1NC(C)=O	-5	-10	-1	.	.	-2
Cc1ccccc1-c1nc(CN2CCC(C(=O)NCCC3=CCCCC3)CC2)c(C)o1	-1	4	2	2	71*	-20
Oc1cc(-c2ccccc2)c2ccccc2c1	-1	2	-1	0	101*	3
CCOC(=O)C1=CCN(S(=O)(=O)c2ccccc2Cl)C1c1cccc(C)c1 (stereo not given)	.	2	.	.	.	.
CC(O)(CS(=O)(=O)Cc1ccc(Cl)cc1)C(=O)Nc1cccc(C(F)(F)F)c1 (stereo not given)	-1	-13	-2	6	6	2
